Experimental data: ChEMBL document CHEMBL4270486, “Anti-inflammatory Activity of Natural Geranylated Flavonoids: Cyclooxygenase and Lipoxygenase Inhibitory Properties and Proteomic Analysis” (J Nat Prod, 2017)
Active and inactive are the calls of the source. The rule behind the calls is not given here.

How the values were obtained:
[1] = target: T1, Polyunsaturated fatty acid 5-lipoxygenase (Homo sapiens) (UniProt P09917); assay: Inhibition of human recombinant 5-LOX assessed as reduction in leukotriene B4 production at 20 uM pre-incubated for 10 mins before arachidonic acid addition and measured after 10 mins by ELISA
T1 sequence (whole entry): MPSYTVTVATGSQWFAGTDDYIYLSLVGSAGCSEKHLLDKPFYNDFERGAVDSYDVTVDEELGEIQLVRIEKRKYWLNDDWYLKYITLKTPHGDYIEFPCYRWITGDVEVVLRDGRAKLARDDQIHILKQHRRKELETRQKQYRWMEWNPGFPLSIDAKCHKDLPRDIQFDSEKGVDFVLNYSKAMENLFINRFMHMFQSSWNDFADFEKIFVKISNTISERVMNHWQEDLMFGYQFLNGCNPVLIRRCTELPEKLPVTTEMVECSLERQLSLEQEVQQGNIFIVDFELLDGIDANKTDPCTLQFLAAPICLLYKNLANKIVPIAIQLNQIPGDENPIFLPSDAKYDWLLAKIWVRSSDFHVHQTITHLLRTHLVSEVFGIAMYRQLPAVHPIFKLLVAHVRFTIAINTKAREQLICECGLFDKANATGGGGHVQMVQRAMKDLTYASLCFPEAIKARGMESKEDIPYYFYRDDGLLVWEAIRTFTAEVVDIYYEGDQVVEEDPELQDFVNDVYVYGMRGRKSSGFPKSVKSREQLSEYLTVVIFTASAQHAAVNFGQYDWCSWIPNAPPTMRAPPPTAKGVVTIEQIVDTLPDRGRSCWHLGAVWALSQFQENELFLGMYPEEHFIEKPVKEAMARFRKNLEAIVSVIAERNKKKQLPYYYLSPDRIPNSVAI
Summary of the method: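 Human recombinant 5-LOX, 1 unit/reaction, in PBS pH 7.4 containing 1 mM Na2EDTA and 200 μM ATP. Test compound in DMSO incubated 10 min at 4 °C. Reaction started with CaCl2 and arachidonic acid, 10 min at 37 °C, stopped with formic acid. LTB4 measured by ELISA (A405). […] Screening at 20 μM; ≥3 experiments, duplicate wells.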

[2] = target: T2, Polyunsaturated fatty acid 5-lipoxygenase (Homo sapiens, UniProt P09917); assay: Inhibition of human recombinant 5-LOX assessed as reduction in leukotriene B4 production pre-incubated for 10 mins before arachidonic acid addition and measured after 10 mins by ELISA
T2 sequence (P09917 whole entry): T1 sequence (whole entry)
Summary of the method: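 Human recombinant 5-LOX, 1 unit/reaction, in PBS pH 7.4 containing 1 mM Na2EDTA and 200 μM ATP. Test compound in DMSO incubated 10 min at 4 °C. Reaction started with CaCl2 and arachidonic acid, 10 min at 37 °C, stopped with formic acid. LTB4 measured by ELISA (A405). Screening at 20 μM; ≥3 experiments, duplicate wells.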

[3] = target: T3, Prostaglandin G/H synthase 1 (Ovis aries, UniProt P05979); assay: Inhibition of ram seminal vesicle COX1 assessed as reduction in PGE2 formation pre-incubated for 5 mins before arachidonic acid addition and measured after 20 mins by ELISA
T3 sequence (P05979 whole entry): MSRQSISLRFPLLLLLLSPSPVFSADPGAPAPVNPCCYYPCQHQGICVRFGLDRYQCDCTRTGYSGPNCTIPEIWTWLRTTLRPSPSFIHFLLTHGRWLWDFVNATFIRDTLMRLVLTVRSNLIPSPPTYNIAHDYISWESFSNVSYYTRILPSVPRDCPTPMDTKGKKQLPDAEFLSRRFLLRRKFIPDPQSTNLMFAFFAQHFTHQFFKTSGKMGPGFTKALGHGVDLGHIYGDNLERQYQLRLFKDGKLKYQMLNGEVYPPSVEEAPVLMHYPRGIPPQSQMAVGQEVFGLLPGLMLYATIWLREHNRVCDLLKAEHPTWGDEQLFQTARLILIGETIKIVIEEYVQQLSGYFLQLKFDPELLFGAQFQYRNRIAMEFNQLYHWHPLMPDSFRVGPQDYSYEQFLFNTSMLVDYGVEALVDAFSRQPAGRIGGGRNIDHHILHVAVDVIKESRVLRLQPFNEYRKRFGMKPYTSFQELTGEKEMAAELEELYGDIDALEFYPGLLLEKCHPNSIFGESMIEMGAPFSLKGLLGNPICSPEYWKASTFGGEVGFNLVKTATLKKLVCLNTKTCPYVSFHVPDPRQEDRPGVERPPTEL
Summary of the method: (§1)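 COX-1 from ram seminal vesicles (1 unit) or human recombinant COX-2 (0.5 unit) in 100 mM Tris pH 8.0 with 5 μM hematin, 18 mM L-epinephrine and 50 μM Na2EDTA. Compound in DMSO preincubated 5 min at room temperature. Arachidonic acid added, 20 min at 37 °C, stopped with formic acid. PGE2 by ELISA (A405).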

[4] = target: T4, Prostaglandin G/H synthase 2 (Homo sapiens, UniProt P35354); assay: Inhibition of human recombinant COX2 assessed as reduction in PGE2 formation pre-incubated for 5 mins before arachidonic acid addition and measured after 20 mins by ELISA
T4 sequence (P35354 whole entry): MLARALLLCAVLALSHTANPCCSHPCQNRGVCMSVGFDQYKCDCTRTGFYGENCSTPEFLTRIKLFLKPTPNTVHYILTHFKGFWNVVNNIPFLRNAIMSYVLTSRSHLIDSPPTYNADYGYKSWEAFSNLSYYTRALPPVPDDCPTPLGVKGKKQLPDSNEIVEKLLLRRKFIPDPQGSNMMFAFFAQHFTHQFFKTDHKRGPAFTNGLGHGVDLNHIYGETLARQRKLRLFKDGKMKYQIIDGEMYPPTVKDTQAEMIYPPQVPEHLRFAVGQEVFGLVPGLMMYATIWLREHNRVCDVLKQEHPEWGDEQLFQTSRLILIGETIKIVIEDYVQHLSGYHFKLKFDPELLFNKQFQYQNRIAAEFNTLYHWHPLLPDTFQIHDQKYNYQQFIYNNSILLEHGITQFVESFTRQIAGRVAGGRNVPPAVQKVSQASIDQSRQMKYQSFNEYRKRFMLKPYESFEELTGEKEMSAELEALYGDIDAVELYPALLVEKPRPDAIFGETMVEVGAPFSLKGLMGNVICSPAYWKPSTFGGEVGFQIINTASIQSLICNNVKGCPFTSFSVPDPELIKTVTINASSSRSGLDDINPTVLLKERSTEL

[5] = target: T5, Prostaglandin G/H synthase 2 (Homo sapiens) (UniProt P35354); assay: Inhibition of human recombinant COX2 assessed as reduction in PGE2 formation at 20 uM pre-incubated for 5 mins before arachidonic acid addition and measured after 20 mins by ELISA; summary of the method: as §1
T5 sequence (whole entry): T4 sequence (P35354 whole entry)

[6] = Selectivity index, ratio of IC50 for ram seminal vesicle COX1 to IC50 for human recombinant COX2
THP-1 [7] = assay: Increase in COX2 protein expression in LPS-stimulated human THP1 cells at 2 uM by proteomic analysis relative to untreated control; format: functional
Summary of the method: (§2)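 THP-1 monocytes in RPMI 1640 with 10% FBS and 2 mM L-glutamine, differentiated to macrophages with phorbol myristate acetate, then 24 h serum-free. Pretreatment 1 h with compound in DMSO (2 μM final) or DMSO alone, then LPS (E. coli 0111:B4, 1.0 μg/mL) for 24 h. Filter-aided trypsin digestion, iTRAQ 4-plex labelling, LC-MS/MS. Five biological replicates pooled per group.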

THP-1 [8] = assay: Inhibition of LPS-induced increase in TNFalpha protein expression in LPS-stimulated human THP1 cells at 2 uM by proteomic analysis relative to untreated control; format: functional, cell-based; summary of the method: as §2
THP-1 [9] = assay: Inhibition of LPS-induced increase in IL1 protein expression in LPS-stimulated human THP1 cells at 2 uM by proteomic analysis relative to untreated control; format: functional, cell-based; summary of the method: as §2
THP-1 [10] = assay: Inhibition of LPS-induced increase in CCL1 protein expression in LPS-stimulated human THP1 cells at 2 uM by proteomic analysis relative to untreated control; format: functional, cell-based; summary of the method: as §2
THP-1 [11] = assay: Inhibition of LPS-induced increase in CCL5 protein expression in LPS-stimulated human THP1 cells at 2 uM by proteomic analysis relative to untreated control; format: functional, cell-based; summary of the method: as §2
THP-1 [12] = assay: Inhibition of LPS-induced increase in CXCL1 protein expression in LPS-stimulated human THP1 cells at 2 uM by proteomic analysis relative to untreated control; format: functional, cell-based; summary of the method: as §2
THP-1 [13] = assay: Inhibition of LPS-induced decrease in VIP2 protein expression in LPS-stimulated human THP1 cells at 2 uM by proteomic analysis relative to untreated control; format: functional, cell-based; summary of the method: as §2
THP-1 [14] = assay: Increase in COX2 protein expression in human THP1 cells at 2 uM by proteomic analysis relative to untreated control; format: ADME, cell-based; conditions: thp-1, 2 µM; summary of the method: as §2
THP-1 [15] = assay: Increase in RNF207 protein expression in human THP1 cells at 2 uM by proteomic analysis relative to untreated control; format: ADME, cell-based; conditions: read-out: FC; summary of the method: as §2
THP-1 [16] = assay: Increase in TX1B3 protein expression in human THP1 cells at 2 uM by proteomic analysis relative to untreated control; format: ADME, cell-based; conditions: read-out: FC; summary of the method: as §2
[17] = target: T1, Polyunsaturated fatty acid 5-lipoxygenase (Homo sapiens); assay: Potency index, ratio of IC50 for zileuton to IC50 for test compound fior inhibition of human recombinant 5-LOX assessed as reduction in leukotriene B4 production pre-incubated for 10 mins before arachidonic acid addition and measured after 10 mins by ELISA

In the case of CC(C)=CCC/C(C)=C/Cc1c(O)cc2occc(=O)c2c1O, the inhibition [1] is reported as “Active” and the IC50 [2] is reported as 2.46 µM.
With CC(C)=CCC/C(C)=C/Cc1c(O)cc2c(c1O)C(=O)C[C@@H](c1ccc(O)cc1)O2 [BONANNIONE A] the IC50 [3] was 3.7 µM, the IC50 [4] was 6 µM and the inhibition [5] was “Active”. The Ratio IC50 [6] was 0.62.
In the case of COc1cc([C@@H]2CC(=O)c3c(cc(O)c(C/C=C(\C)CCC=C(C)C)c3O)O2)cc(OC)c1O, the inhibition [1] is reported as “Active” and the IC50 [2] is reported as 0.38 µM.
With CC(C)=CCCC1(C)C=Cc2c(cc3c(c2O)C(=O)C[C@@H](c2cc(O)cc(O)c2)O3)O1 (some centres not stated) the inhibition [1] was “Active” and the IC50 [2] was 0.35 µM.
For COc1cc([C@@H]2CC(=O)c3c(cc4c(c3O)C=CC(C)(CCC=C(C)C)O4)O2)ccc1O (some centres not stated), the IC50 [3] was 26.3 µM, the IC50 [4] was 9.5 µM and the inhibition [5] was “Active”. For the same molecule, the Ratio IC50 [6] was 2.8.
With COc1cc(C2CC(=O)c3c(cc4c(c3O)C=CC(C)(CCC=C(C)C)O4)O2)cc(OC)c1O (configuration not stated) the inhibition [1] was “Active” and the IC50 [2] was 0.37 µM.
For CC(C)=CCC/C(C)=C/Cc1c(O)cc2c(c1O)C(=O)C[C@@H](c1ccc(O)c(O)c1)O2 [NYMPHAEOL A], the “fold change (FC)” value (THP-1 [7]) was 1.55, the IC50 [3] was 1.8 µM and the IC50 [4] was 4.2 µM. The inhibition [5] was “Active”, the inhibition [1] was “Active” and the IC50 [2] was 0.05 µM. For the same molecule, the inhibition (THP-1 [8]) was “Active”, the inhibition (THP-1 [9]) was “Active” and the inhibition (THP-1 [10]) was “Active”. The inhibition (THP-1 [11]) was “Active”, the inhibition (THP-1 [12]) was “Active” and the inhibition (THP-1 [13]) was “Active”. The Activity (THP-1 [14]) was “Non-Toxic”, the fold induction at 2 µM (THP-1 [15]) was 2.09 and the fold induction at 2 µM (THP-1 [16]) was 1.88.
In the case of COc1cc([C@@H]2CC(=O)c3c(cc(O)c(C/C=C(\C)CCC=C(C)C)c3O)O2)cc(O)c1O, the IC50 [3] is reported as 3.3 µM, the IC50 [4] is reported as 10.6 µM and the inhibition [5] is reported as “Active”. The Ratio IC50 [6] was 0.31, the inhibition [1] was “Active” and the IC50 [2] was 0.06 µM. The Ratio IC50 [17] was 10.
In the case of COc1cc([C@@H]2CC(=O)c3c(cc(O)c(C/C=C(\C)CCC=C(C)C)c3O)O2)cc(O)c1OC, the IC50 [3] is reported as 4.2 µM, the IC50 [4] is reported as 6.4 µM and the inhibition [5] is reported as “Active”. The Ratio IC50 [6] was 0.66.
